Experimental data reported in paper PMC3099401 (Journal of agricultural and food chemistry, 2011).

How the values were obtained:
neuroblastoma cells [1] = test: In vitro cell viability; assay type: cell-based; conditions: 4 days, normalized to DMSO controls; for effect on viability: 100 and 200 μM
neuroblastoma cells [2] = test: Cellular uptake by live-cell multiphoton microscopy; assay type: cell-based; conditions: 37°C
In short: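 Live neuroblastoma cells in HBSS kept at 37°C on a stage incubator. Two-photon imaging used 765 nm Ti:Sapphire excitation, a 20× objective and a GaAsP photon-counting detector, with 1024×1024 images at identical laser power. Imaging ran from 90 s (the earliest possible) and at 5 min after adding 100 μM test compound, then again 5 min after an HBSS wash and after re-addition.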

[3] = system: SK-N-AS neuroblastoma cells; test: Calcium imaging with fura-2, SK-N-AS; assay type: cell-based; conditions: 100 μM
NGP neuroblastoma cells = test: Calcium imaging with fura-2, NGP; assay type: cell-based; conditions: 100 μM
[4] = system: SK-N-AS neuroblastoma cells; test: In vivo efficacy, SK-N-AS xenograft mouse model; design: species or system athymic nu/nu mice

O=C(O)[C@H]1O[C@@H](Oc2cc(O)cc(/C=C/c3ccc(O)cc3)c2)[C@H](O)[C@@H](O)[C@@H]1O [3-Glu-Res, 3-O-glucuronidated Res]
effect on viability (neuroblastoma cells [1]): no effect on viability

O=C(O)[C@H]1O[C@@H](Oc2ccc(/C=C/c3cc(O)cc(O)c3)cc2)[C@H](O)[C@@H](O)[C@@H]1O [4′-Glu-Res, 4′-O-glucuronidated Res]
effect on viability (neuroblastoma cells [1]): no effect on viability

Oc1ccc(/C=C/c2cc(O)cc(O)c2)cc1 [Res, resveratrol]
reduction of the number of viable cells (neuroblastoma cells [1]; 100 μM): ~85% | cellular uptake (cellular fluorescence, excited at 765 nm) (neuroblastoma cells [2]; 100 μM, HBSS): enters and then permeates throughout the cell | time after addition until cells become brightly fluorescent (neuroblastoma cells [2]; earliest time point that can be taken): ≤ 90 s | change in [Ca^2+]i (fura-2 fluorescence) [3]: rise in [Ca^2+]i | change in [Ca^2+]i (fura-2 fluorescence) (NGP neuroblastoma cells): rise in [Ca^2+]i | tumor regression ([4]; direct injection into the tumor, 250mg/kg, block copolymer formulation): regression of the tumor was then observed | tumor inhibition compared to vehicle-treated controls ([4]; peri-tumor, 5 injections of 200 μL R-P104 (approx. 5.0 mg Res each) over two weeks): about 88%

O=S(=O)(O)Oc1cc(O)cc(/C=C/c2ccc(O)cc2)c1 [monosulf-Res, Res 3-O-sulfate]
effect on viability (neuroblastoma cells [1]): no effect on viability
